ChEMBL document CHEMBL1156144, “Biaryl ethers as novel non-nucleoside reverse transcriptase inhibitors with improved potency against key mutant viruses” (J Med Chem, 2009)
pIC50, pKi: −log10 of the molar value.

Tests used:
[1] = test system: Rattus norvegicus; assay: AUC in Sprague-Dawley rat at 10 mg/kg, po; assay type: ADME, organism-based, Plasma; design: dose 10 mg/kg, route oral; details: in vivo
[2] = test system: Human immunodeficiency virus; assay: Antiviral activity against HIV with reverse transcriptase Y181C mutant assessed as inhibition of viral replication; assay type: functional, organism-based; details: Human immunodeficiency virus 1
[3] = Oral bioavailability in Beagle dog at 1 mg/kg; assay type: ADME, organism-based, Canis lupus familiaris; details: in vivo
[4] = test system: Human immunodeficiency virus; assay: Antiviral activity against HIV with reverse transcriptase K103N mutant assessed as inhibition of viral replication; assay type: functional, organism-based; details: Human immunodeficiency virus 1
[5] = test system: Human immunodeficiency virus; assay: Antiviral activity against HIV with reverse transcriptase V106A/G190A/F227L mutant assessed as inhibition of viral replication; assay type: functional, organism-based; details: Human immunodeficiency virus 1
[6] = test system: Human immunodeficiency virus; assay: Antiviral activity against HIV with reverse transcriptase K103N/G190A double mutant assessed as inhibition of viral replication; assay type: functional, organism-based; details: Human immunodeficiency virus 1
[7] = test system: Human immunodeficiency virus; assay: Antiviral activity against HIV with reverse transcriptase K103N/Y181C/G190A mutant assessed as inhibition of viral replication relative to wild type; assay type: functional
[8] = test system: Human immunodeficiency virus; assay: Antiviral activity against HIV with reverse transcriptase Y188L mutant assessed as inhibition of viral replication relative to wild type; assay type: functional
[9] = test system: Human immunodeficiency virus; assay: Antiviral activity against HIV with reverse transcriptase L100I/K103N double mutant assessed as inhibition of viral replication relative to wild type; assay type: functional
[10] = test system: Human immunodeficiency virus; assay: Antiviral activity against HIV with reverse transcriptase Y181C mutant infected in human MT2 cells assessed as inhibition of viral replication measuring p24 level after 3 days in presence of 10% fetal bovine serum; assay type: functional; details: Human immunodeficiency virus 1, MT2, Serum, 72 h; read-out: CIC95
Summary of the method: (§1)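 Multiple-cycle replication (Spread) assay in MT2 cells with H9IIIB-background mutant virus. Cells were infected overnight at moi ≈ 0.01 without compound, washed, then cultured 3 days across a range of compound concentrations in medium with 10% FBS. p24 was measured in supernatants. CIC95 is the lowest concentration inhibiting replication by ≥95%, reported as the geometric mean of ≥2 determinations.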

[11] = test system: Human immunodeficiency virus; assay: Antiviral activity against HIV with reverse transcriptase CNDO mutant assessed as inhibition of viral replication; assay type: functional, organism-based; details: Human immunodeficiency virus 1
[12] = test system: Human immunodeficiency virus; assay: Antiviral activity against HIV with reverse transcriptase V106A/G190A/F227L mutant assessed as inhibition of viral replication relative to wild type; assay type: functional
[13] = test system: Human immunodeficiency virus; assay: Antiviral activity against HIV with reverse transcriptase K103N/Y181C double mutant assessed as inhibition of viral replication relative to wild type; assay type: functional
[14] = test system: Human immunodeficiency virus; assay: Antiviral activity against HIV with reverse transcriptase G190S mutant assessed as inhibition of viral replication; assay type: functional, organism-based; details: Human immunodeficiency virus 1
[15] = test system: Human immunodeficiency virus; assay: Antiviral activity against wild type HIV H9-3B infected in human MT2 cells assessed as inhibition of viral replication measuring p24 level after 3 days in presence of 50% normal human serum; assay type: functional; details: Human immunodeficiency virus 1, H9-3B, 72 h, read-out: CIC95
Summary of the method: (§2)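 Multiple-cycle spread assay in MT2 cells with wild-type H9IIIB virus. Cells were infected overnight at moi ≈ 0.01 without compound, washed, then cultured 3 days across varying compound concentrations in RPMI 1640 with 10% FBS or 50% NHS. p24 was measured in supernatants. CIC95 is the lowest concentration inhibiting replication ≥95%, as the geometric mean of ≥2 determinations.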

[16] = test system: Human immunodeficiency virus; assay: Antiviral activity against HIV with reverse transcriptase K101E/G190A double mutant assessed as inhibition of viral replication; assay type: functional, organism-based; details: Human immunodeficiency virus 1
[17] = test system: Human immunodeficiency virus; assay: Antiviral activity against HIV with reverse transcriptase L100I mutant assessed as inhibition of viral replication relative to wild type; assay type: functional
[18] = Inhibition of RNA-dependent DNA polymerase activity of wild type HIV reverse transcriptase assessed as BrdU incorporation by standard ECL assay; design: species or system Human immunodeficiency virus
Summary of the method: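 Purified recombinant wild-type RT polymerase activity was measured using a 500-nt heteropolymeric RNA template and a biotinylated DNA primer. BrdU incorporation was detected with a ruthenylated anti-BrdU antibody by electrochemiluminescence. Ki is the geometric mean of at least two determinations, each within 25% of the mean.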

[19] = test system: Human immunodeficiency virus; assay: Antiviral activity against HIV with reverse transcriptase CNDO mutant assessed as inhibition of viral replication relative to wild type; assay type: functional
[20] = Volume of distribution in rhesus monkey at 1 mg/kg, iv; assay type: ADME, organism-based, Macaca mulatta; design: dose 1 mg/kg, route intravenous; details: in vivo
[21] = test system: Human immunodeficiency virus; assay: Antiviral activity against wild type HIV H9-3B infected in human MT2 cells assessed as inhibition of viral replication measuring p24 level after 3 days in presence of 10% fetal bovine serum; assay type: functional; details: Human immunodeficiency virus 1, MT2, Serum; read-out: CIC95; summary of the method: as §2
[22] = Oral bioavailability in rhesus monkey at 5 mg/kg; details: in vivo
[23] = test system: Human immunodeficiency virus; assay: Antiviral activity against HIV with reverse transcriptase K103N/Y181C double mutant infected in human MT2 cells assessed as inhibition of viral replication measuring p24 level after 3 days in presence of 10% fetal bovine serum; assay type: functional; details: Human immunodeficiency virus 1, MT2, Serum, 72 h; read-out: CIC95; summary of the method: as §1
[24] = test system: Human immunodeficiency virus; assay: Antiviral activity against HIV with reverse transcriptase K101E/G190A double mutant assessed as inhibition of viral replication relative to wild type; assay type: functional
[25] = test system: Human immunodeficiency virus; assay: Antiviral activity against HIV with reverse transcriptase MDRC4 mutant assessed as inhibition of viral replication; assay type: functional, organism-based; details: Human immunodeficiency virus 1
[26] = test system: Rhesus monkey; assay: AUC in rhesus monkey at 5 mg/kg, po; assay type: ADME, organism-based, Macaca mulatta, Plasma; design: dose 5 mg/kg, route oral; details: in vivo
[27] = test system: Human immunodeficiency virus; assay: Antiviral activity against HIV with reverse transcriptase G190S mutant assessed as inhibition of viral replication relative to wild type; assay type: functional
[28] = test system: Human immunodeficiency virus; assay: Antiviral activity against HIV with reverse transcriptase L100I/K103N double mutant assessed as inhibition of viral replication; assay type: functional, organism-based; details: Human immunodeficiency virus 1
[29] = Clearance in Sprague-Dawley rat at 2 mg/kg, iv; assay type: ADME, organism-based; design: dose 2 mg/kg, route intravenous; details: in vivo
[30] = test system: Human immunodeficiency virus; assay: Antiviral activity against HIV with reverse transcriptase K101E/Y181C/G190A mutant assessed as inhibition of viral replication; assay type: functional, organism-based; details: Human immunodeficiency virus 1
[31] = test system: Human immunodeficiency virus; assay: Antiviral activity against HIV with reverse transcriptase Y181C/G190A double mutant assessed as inhibition of viral replication relative to wild type; assay type: functional
[32] = test system: Human immunodeficiency virus; assay: Antiviral activity against HIV with reverse transcriptase MDRC4 mutant assessed as inhibition of viral replication relative to wild type; assay type: functional
[33] = test system: Human immunodeficiency virus; assay: Antiviral activity against HIV with reverse transcriptase K103N/G190A double mutant assessed as inhibition of viral replication relative to wild type; assay type: functional
[34] = test system: Human immunodeficiency virus; assay: Antiviral activity against HIV with reverse transcriptase K103N/P225H double mutant assessed as inhibition of viral replication relative to wild type; assay type: functional
[35] = Half life in rhesus monkey at 1 mg/kg, iv; assay type: ADME, organism-based, Macaca mulatta; design: dose 1 mg/kg, route intravenous; details: in vivo
[36] = Clearance in rhesus monkey at 1 mg/kg, iv; assay type: ADME, organism-based, Macaca mulatta; design: dose 1 mg/kg, route intravenous; details: in vivo
[37] = test system: Human immunodeficiency virus; assay: Antiviral activity against HIV with reverse transcriptase K101E/Y181C/G190A mutant assessed as inhibition of viral replication relative to wild type; assay type: functional
[38] = test system: Human immunodeficiency virus; assay: Antiviral activity against HIV with reverse transcriptase K103N/P225H double mutant assessed as inhibition of viral replication; assay type: functional, organism-based; details: Human immunodeficiency virus 1
[39] = Half life in Sprague-Dawley rat at 2 mg/kg, iv; assay type: ADME, organism-based; design: dose 2 mg/kg, route intravenous; details: in vivo
[40] = test system: Human immunodeficiency virus; assay: Antiviral activity against HIV with reverse transcriptase Y181C mutant assessed as inhibition of viral replication relative to wild type; assay type: functional
[41] = test system: Human immunodeficiency virus; assay: Antiviral activity against HIV with reverse transcriptase L100I mutant assessed as inhibition of viral replication; assay type: functional, organism-based; details: Human immunodeficiency virus 1
[42] = Volume of distribution in Sprague-Dawley rat at 2 mg/kg, iv; assay type: ADME, organism-based; design: dose 2 mg/kg, route intravenous; details: in vivo
[43] = Half life in Beagle dog at 0.5 mg/kg, iv; assay type: ADME, organism-based, Canis lupus familiaris; design: dose 0.5 mg/kg, route intravenous; details: in vivo
[44] = test system: Canis familiaris; assay: AUC in Beagle dog at 1 mg/kg, po; assay type: ADME, organism-based, Canis lupus familiaris, Plasma; design: dose 1 mg/kg, route oral; details: in vivo
[45] = Volume of distribution in Beagle dog at 0.5 mg/kg, iv; assay type: ADME, organism-based, Canis lupus familiaris; design: dose 0.5 mg/kg, route intravenous; details: in vivo
[46] = test system: Human immunodeficiency virus; assay: Antiviral activity against HIV with reverse transcriptase G190A mutant assessed as inhibition of viral replication; assay type: functional, organism-based; details: Human immunodeficiency virus 1
[47] = test system: Human immunodeficiency virus; assay: Antiviral activity against HIV with reverse transcriptase Y188L mutant assessed as inhibition of viral replication; assay type: functional, organism-based; details: Human immunodeficiency virus 1
[48] = test system: Human immunodeficiency virus; assay: Antiviral activity against HIV with reverse transcriptase K103N/Y181C/G190A mutant assessed as inhibition of viral replication; assay type: functional, organism-based; details: Human immunodeficiency virus 1
[49] = test system: Human immunodeficiency virus; assay: Antiviral activity against HIV with reverse transcriptase G190A mutant assessed as inhibition of viral replication relative to wild type; assay type: functional
[50] = test system: Human immunodeficiency virus; assay: Antiviral activity against HIV with reverse transcriptase K103N mutant assessed as inhibition of viral replication relative to wild type; assay type: functional
[51] = test system: Human immunodeficiency virus; assay: Antiviral activity against HIV with reverse transcriptase K103N/Y181C double mutant assessed as inhibition of viral replication; assay type: functional, organism-based; details: Human immunodeficiency virus 1
[52] = test system: Human immunodeficiency virus; assay: Antiviral activity against HIV with reverse transcriptase Y181C/G190A double mutant assessed as inhibition of viral replication; assay type: functional, organism-based; details: Human immunodeficiency virus 1
[53] = test system: Human immunodeficiency virus; assay: Antiviral activity against HIV with reverse transcriptase K103N mutant infected in human MT2 cells assessed as inhibition of viral replication measuring p24 level after 3 days in presence of 10% fetal bovine serum; assay type: functional; details: Human immunodeficiency virus 1, MT2, Serum, 72 h; read-out: CIC95; summary of the method: as §1
[54] = Clearance in Beagle dog at 0.5 mg/kg, iv; assay type: ADME, organism-based, Canis lupus familiaris; design: dose 0.5 mg/kg, route intravenous; details: in vivo

For `N#Cc1cc(Cl)cc(Oc2cc(OCc3n[nH]c4nc(N)ccc34)ccc2Cl)c1`, the AUC [1] was 23 µM, the pIC50 [2] was 8.32 and the bioavailability [3] was 47%. It also gave a pIC50 [4] of 8.59, a pIC50 [5] of under 6.00 and a pIC50 [6] of 8.14. The “fold change (FC)” value [7] was 78.93, the “fold change (FC)” value [8] was 629.07 and the “fold change (FC)” value [9] was 24.86. The IC95 [10] was 27 nM, the pIC50 [11] was 8.85 and the “fold change (FC)” value [12] was over 714. The “fold change (FC)” value [13] was 55.5, the pIC50 [14] was 7.91 and the IC95 [15] was 26 nM. The pIC50 [16] was 8.16, the “fold change (FC)” value [17] was 0.93 and the pKi [18] was 9.70. The “fold change (FC)” value [19] was 1, the Vd [20] was 1.9 L/kg and the IC95 [21] was 5 nM. The bioavailability [22] was 1%, the IC95 [23] was 101 nM and the “fold change (FC)” value [24] was 4.93. The pIC50 [25] was 8.05, the AUC [26] was 0.3 µM and the “fold change (FC)” value [27] was 8.79. For the same molecule, the pIC50 [28] was 7.46, the clearance [29] was 9 mL/min/kg and the pIC50 [30] was 7.53. For the same molecule, the “fold change (FC)” value [31] was 8.29, the “fold change (FC)” value [32] was 6.43 and the “fold change (FC)” value [33] was 5.14. For the same molecule, the “fold change (FC)” value [34] was 1.57, the half-life [35] was 2.1 h and the clearance [36] was 16 mL/min/kg. For the same molecule, the “fold change (FC)” value [37] was 21.07, the pIC50 [38] was 8.66 and the half-life [39] was 3.5 h. The “fold change (FC)” value [40] was 3.43, the pIC50 [41] was 8.89 and the Vd [42] was 2 L/kg. For the same molecule, the half-life [43] was 3.9 h, the AUC [44] was 31 µM and the Vd [45] was 1.7 L/kg. It also gave a pIC50 [46] of 8.54, a pIC50 [47] of 6.06 and a pIC50 [48] of 6.96. The “fold change (FC)” value [49] was 2.07, the “fold change (FC)” value [50] was 1.86 and the pIC50 [51] was 7.11. It also gave a pIC50 [52] of 7.94, an IC95 [53] of 11 nM and a clearance [54] of 5.8 mL/min/kg.
